# Measured values pooled from the literature.
# Compare with care: the assays were run in different laboratories.
# Observed: enzyme activity
# Mode: inhibitor
# EGFR L858R/T790M: Epidermal growth factor receptor (EGFR, Homo sapiens, UniProt P00533, L858R/T790M)
# EGFR: Epidermal growth factor receptor (EGFR, Homo sapiens, UniProt P00533)
# EGFR C797S/L858R/T790M: Epidermal growth factor receptor (EGFR, Homo sapiens, UniProt P00533, C797S/L858R/T790M)
# EGFR L858R: Epidermal growth factor receptor (EGFR, Homo sapiens, UniProt P00533, L858R)
SMILES,target,technique,notes,IC50 [nM]
O=C(N/N=C/c1cccn1CCCN1CCCCC1)Nc1cc2c(Nc3ccc(F)c(Cl)c3)ncnc2cc1O[C@H]1CCOC1,EGFR L858R/T790M,,,11.4
C=C(Cl)C(=O)Nc1cc(Nc2nc(Nc3cnn(C)c3)c3sccc3n2)c(OC)cc1N1CCN(C)CC1,EGFR L858R/T790M,ELISA,,173
O=C(N/N=C/CN1CCOCC1)Nc1cc2c(Nc3ccc(F)c(Cl)c3)ncnc2cc1O[C@H]1CCOC1,EGFR,,,1.5
C=C(Cl)C(=O)Nc1cc(Nc2nc(N3CCOCC3)c3sccc3n2)c(OC)cc1N(C)CCN(C)C,EGFR C797S/L858R/T790M,ELISA,,> 1000
COc1cc2ncnc(Nc3ccc(F)c(Cl)c3)c2cc1NC(=O)N/N=C/c1cccn1CCCN(C)C,EGFR L858R/T790M,,,24.3
C=C(Cl)C(=O)Nc1cc(Nc2nc(Nc3cnn(C)c3)c3sccc3n2)c(OC)cc1N(C)CCN(C)C,EGFR,ELISA,,100
Nc1ccc(-c2csc(Nc3ccc4c(O)ncnc4c3)n2)cc1,EGFR,ELISA,,14.2
COc1cc2ncnc(Nc3ccc(F)c(Cl)c3)c2cc1NC(=O)N/N=C/c1cccn1CCN(C)C,EGFR,,,0.1
COCCOc1cc2ncnc(Nc3ccc(OCCn4ccnc4[N+](=O)[O-])c(Cl)c3)c2cc1OCCOC,EGFR,FRET,,230
C=CC(=O)Nc1cc(Nc2nc(N3CCc4sccc4C3)c3cccnc3n2)c(OC)cc1N1CCC(N(C)C)CC1,EGFR L858R/T790M,ELISA,,349
CN(C)C/C=N/NC(=O)Nc1cc2c(Nc3ccc(F)c(Cl)c3)ncnc2cc1O[C@H]1CCOC1,EGFR,,,0.2
COc1cc2ncnc(NCc3cccs3)c2cc1OC,EGFR,mobility shift,,35
CCN(CC)C/C=N/NC(=O)Nc1cc2c(Nc3ccc(F)c(Cl)c3)ncnc2cc1O[C@H]1CCOC1,EGFR L858R/T790M,,,13.2
COc1ccc(-c2nn(-c3ccc(S(C)(=O)=O)cc3)cc2C=N/N=c2\[nH]c(-c3ccc([N+](=O)[O-])cc3)cs2)cc1,EGFR L858R/T790M,,,80
C=CC(=O)Nc1cc(Nc2nccc(-c3cn(C4CC4)c4ccccc34)n2)c(OC)cc1N(C)CCN(C)C,"Epidermal growth factor receptor (EGFR, Homo sapiens, UniProt P00533, L861Q)",TR-FRET,,1.07
CCN(CC)CCCn1cccc1/C=N/NC(=O)Nc1cc2c(Nc3ccc(F)c(Cl)c3)ncnc2cc1O[C@H]1CCOC1,EGFR L858R/T790M,,,12.8
COc1cc2c(Nc3ccc(OCCCn4ccnc4[N+](=O)[O-])c(Cl)c3)ncnc2cc1OCCCN1CCOCC1,EGFR,FRET,,330
O=C1c2c(O)cc(O)cc2OC(c2ccc(O)c(O)c2)C1O (stereo not drawn),EGFR,radiometric,,29000
C=C(Cl)C(=O)Nc1cc(Nc2nc(N3CCc4sccc4C3)c3sccc3n2)c(OC)cc1N(C)CCN(C)C,EGFR C797S/L858R/T790M,ELISA,,> 1000
C=CC(=O)Nc1cc(Nc2nccc(Nc3cc(Cl)c(F)cc3C(C)(C)O)n2)c(OC)cc1N1CC[C@@H](N(C)C)C1,EGFR L858R/T790M,,with preincubation,13
Oc1ncnc2cc(Nc3nc(-c4ccc(Cl)cc4)cs3)ccc12,EGFR,ELISA,,4.81
COC(=O)/C=C/c1ccc2ncnc(Nc3cccc(C(F)(F)F)c3)c2c1,EGFR,radiometric,,19.1
COc1ccc(-c2nn(-c3ccc(S(C)(=O)=O)cc3)cc2/C=N/N=c2\[nH]c(-c3ccc(Br)cc3)cs2)cc1,EGFR L858R,,,36
CN1CCN(C/C=N/NC(=O)Nc2cc3c(Nc4ccc(F)c(Cl)c4)ncnc3cc2O[C@H]2CCOC2)CC1,EGFR,,,1.8
Oc1ncnc2cc(Nc3nc(-c4ccc(Br)cc4)cs3)ccc12,EGFR,ELISA,,4.96
CCC(=O)Nc1cc(Nc2nc(N3CCc4sccc4C3)c3cccnc3n2)c(OC)cc1N1CCSCC1,EGFR L858R/T790M,ELISA,,> 1000
Fc1ccc(-c2n[nH]cc2C=NNc2ccnc3cc(Cl)ccc23)cc1,EGFR,mobility shift,,73000
Oc1ncnc2cc(Nc3nc(-c4ccccc4)cs3)ccc12,EGFR,ELISA,,10
CC(C)Cc1ccc(-c2nn(-c3ccc(S(C)(=O)=O)cc3)cc2/C=N/N=c2\[nH]c(-c3ccc([N+](=O)[O-])cc3)cs2)cc1,EGFR L858R,,,114
COc1cccc(CNc2ncnc3cc(Cl)ccc23)c1,EGFR,mobility shift,,1700
